Measurements taken from ChEMBL document CHEMBL1759894, “Synthesis and SAR investigations of novel 2-arylbenzimidazole derivatives as melanin-concentrating hormone receptor 1 (MCH-R1) antagonists” (Bioorg Med Chem Lett, 2011).
Blank lines part the entries; values can stand above or below the compound they belong to.

How the values were obtained:
[1] = target: Melanin-concentrating hormone receptor 1 (Homo sapiens, UniProt Q99705); test: Displacement of Eu-labeled MCH from human MCH-R1 expressed in CHO by time-resolved fluorometric assay
Chain of Melanin-concentrating hormone receptor 1 (Q99705 whole entry): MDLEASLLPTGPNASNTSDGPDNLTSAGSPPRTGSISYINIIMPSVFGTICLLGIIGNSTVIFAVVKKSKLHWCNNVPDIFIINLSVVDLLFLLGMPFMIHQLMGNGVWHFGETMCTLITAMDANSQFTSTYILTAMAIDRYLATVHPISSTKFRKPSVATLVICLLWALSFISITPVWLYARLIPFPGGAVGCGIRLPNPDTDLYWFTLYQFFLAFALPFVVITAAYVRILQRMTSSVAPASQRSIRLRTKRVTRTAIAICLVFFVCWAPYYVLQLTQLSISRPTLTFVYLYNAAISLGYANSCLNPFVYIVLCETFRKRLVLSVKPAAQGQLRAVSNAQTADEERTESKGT
Procedure, shortened: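 Competitive binding on membranes from CHO cells expressing human MCH-R1, with Eu-labeled MCH as tracer and time-resolved fluorometric read-out. IC50 values are means of at least two measurements.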

[2] = Oral bioavailability in rat at 10 mg/kg; format: ADME, organism-based; conditions: in vivo
Procedure, shortened: (§1)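 Rats received 10 mg/kg by both intravenous and oral routes, n = 3.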

[3] = Plasma concentration in rat at 10 mg/kg, po at 3 hrs; format: ADME, organism-based; parameters: dose 10 mg/kg, route oral
Procedure, shortened: (§2)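 SD rats were given 10 mg/kg orally, and concentrations were measured 3 h after dosing. Values are means of n = 3 rats.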

[4] = Metabolic stability in human liver microsomes after 30 mins; format: ADME, Microsome; conditions: read-out: Stability
[5] = target: Voltage-gated inwardly rectifying potassium channel KCNH2 (Homo sapiens, UniProt Q12809); test: Inhibition hERG by patch clamp method
Chain of Voltage-gated inwardly rectifying potassium channel KCNH2 (Q12809 whole entry): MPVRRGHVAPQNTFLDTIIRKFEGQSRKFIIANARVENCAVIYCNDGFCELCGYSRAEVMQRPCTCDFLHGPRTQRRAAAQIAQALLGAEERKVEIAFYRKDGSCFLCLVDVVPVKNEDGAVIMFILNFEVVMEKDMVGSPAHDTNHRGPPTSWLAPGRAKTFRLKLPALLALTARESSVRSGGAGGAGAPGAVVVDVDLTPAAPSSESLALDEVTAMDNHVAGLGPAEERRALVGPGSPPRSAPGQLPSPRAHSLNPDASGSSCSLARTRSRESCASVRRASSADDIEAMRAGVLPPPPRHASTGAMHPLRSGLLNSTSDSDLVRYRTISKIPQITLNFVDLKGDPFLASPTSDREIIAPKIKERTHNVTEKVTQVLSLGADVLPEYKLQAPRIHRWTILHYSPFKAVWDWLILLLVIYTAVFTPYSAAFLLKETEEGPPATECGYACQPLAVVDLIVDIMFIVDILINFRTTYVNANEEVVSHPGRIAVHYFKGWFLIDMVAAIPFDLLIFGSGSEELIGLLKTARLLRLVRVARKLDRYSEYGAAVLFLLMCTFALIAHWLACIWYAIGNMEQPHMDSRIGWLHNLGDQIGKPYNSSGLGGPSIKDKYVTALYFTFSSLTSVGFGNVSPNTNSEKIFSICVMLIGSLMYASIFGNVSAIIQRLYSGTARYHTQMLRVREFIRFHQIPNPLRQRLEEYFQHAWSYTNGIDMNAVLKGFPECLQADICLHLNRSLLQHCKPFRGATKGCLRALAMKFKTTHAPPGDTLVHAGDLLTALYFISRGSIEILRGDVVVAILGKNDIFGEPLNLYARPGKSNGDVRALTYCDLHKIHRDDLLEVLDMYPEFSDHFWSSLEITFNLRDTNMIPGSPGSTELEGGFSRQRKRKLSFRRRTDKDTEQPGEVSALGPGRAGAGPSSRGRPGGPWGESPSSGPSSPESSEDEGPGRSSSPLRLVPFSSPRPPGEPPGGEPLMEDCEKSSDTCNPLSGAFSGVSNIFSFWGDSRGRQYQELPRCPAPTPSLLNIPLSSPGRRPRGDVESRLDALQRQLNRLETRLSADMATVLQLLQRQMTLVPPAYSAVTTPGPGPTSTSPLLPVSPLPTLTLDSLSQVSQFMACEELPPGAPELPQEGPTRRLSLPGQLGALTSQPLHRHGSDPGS

[6] = Drug level in rat brain at 10 mg/kg, po at 3 hrs; format: ADME, organism-based; parameters: dose 10 mg/kg, route oral; conditions: read-out: Drug uptake; procedure, shortened: as §2
[7] = Half life in rat at 10 mg/kg, iv and po; format: ADME, organism-based; parameters: dose 10 mg/kg, route oral; conditions: in vivo; procedure, shortened: as §1
[8] = Clearance in rat at 10 mg/kg, iv; format: ADME, organism-based; parameters: dose 10 mg/kg, route intravenous; conditions: in vivo; procedure, shortened: as §1
Rattus norvegicus = test: Volume of distribution at steady state in rat at 10 mg/kg, iv and po; format: ADME, organism-based; parameters: dose 10 mg/kg, route oral; conditions: in vivo; procedure, shortened: as §1
[9] = Metabolic stability in rat liver microsomes after 30 mins; format: ADME, Microsome; conditions: read-out: Stability

Structure (SMILES): CC(=O)Nc1ccc(C2CCN(CCCn3c(-c4ccc(Cl)cc4)nc4ccccc43)CC2)cc1
IC50 [1]: 5.38 µM

Structure (SMILES): Cc1ccc(C(=O)Nc2cccc(C3CCN(CCCn4c(-c5ccc(Cl)cc5)nc5ccccc54)CC3)c2)cc1
IC50 [1]: 0.3 µM

Structure (SMILES): CC(=O)Nc1cccc(C2CCN(CCCn3c(-c4ccc(C(C)C)cc4)nc4ccccc43)CC2)c1
IC50 [1]: 0.06 µM

Structure (SMILES): CC(=O)Nc1ccccc1C1CCN(CCCn2c(-c3ccc(Cl)cc3)nc3ccccc32)CC1
IC50 [1]: > 6 µM

Structure (SMILES): CC(=O)Nc1cccc(C2CCN(CCCn3c(-c4ccc(Cl)cc4)nc4ccccc43)CC2)c1
bioavailability [2]: 99%
concentration at 3 h [3]: 0.42 µg/mL
remaining at 0.5 h [4]: 97%
IC50 [5]: 0.003 µM
concentration at 3 h [6]: 160 ng/g
half-life [7]: 4.3 h
clearance [8]: 1.7 L/h/kg
Vdss (Rattus norvegicus): 6 L/kg
remaining at 0.5 h [9]: 98%

Structure (SMILES): CC(=O)Nc1cccc(C2CCN(CCn3c(-c4ccccc4)nc4ccccc43)CC2)c1
IC50 [1]: 10 µM

Further compounds by falling IC50 [1], results first:

IC50 [1]: 0.05 µM
Structure (SMILES): CC(=O)Nc1cccc(C2CCN(CCCn3c(-c4ccccc4C(F)(F)F)nc4ccccc43)CC2)c1

IC50 [1]: 0.032 µM
Structure (SMILES): CCc1ccc(-c2nc3ccccc3n2CCCN2CCC(c3cccc(NC(C)=O)c3)CC2)cc1

IC50 [1]: 0.03 µM
Structure (SMILES): CC(=O)Nc1cccc(C2CCN(CCCn3c(-c4cccc(C(F)(F)F)c4)nc4ccccc43)CC2)c1
